Key:
[1] = Selectivity index, ratio of CC50 for cytotoxicity against African green monkey Vero cells to IC50 for antiviral activity against Vaccinia virus Copenhagen infected in African green monkey Vero cells; assay type: toxicity, cell-based; conditions: read-out: Ratio CC50/IC50
[2] = system: Vaccinia virus; test: Antiviral activity against Vaccinia virus Copenhagen infected in African green monkey Vero cells assessed as inhibition of virus-induced cytotoxicity incubated for 4 days by neutral red dye uptake based spectrophotometric analysis; assay type: functional, organism-based, Orthopoxvirus vaccinia
[3] = Cytotoxicity against African green monkey Vero cells assessed as cell destruction incubated for 4 days by neutral red dye uptake based spectrophotometric analysis; assay type: toxicity; conditions: chlorocebus sabaeus, time 4 day
Procedure, shortened: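 Uninfected confluent Vero monolayers in DMEM with 2% FBS were exposed to 3-fold compound dilutions, final 300 to 0.14 μg mL−1 (some from 600), in triplicate rows for 4 days at 37 °C. Viable cells were measured by neutral red uptake (1.5 h), acid phosphate/ethanol extraction and OD 490 nm. CC50 was taken from semilog concentration–OD curves and recalculated to μM.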

[4] = Selectivity index, ratio of CC50 for cytotoxicity against African green monkey Vero cells to IC50 for antiviral activity against Variola virus India3a infected in African green monkey Vero cells; assay type: toxicity, cell-based; conditions: read-out: Ratio CC50/IC50
[5] = Selectivity index, ratio of CC50 for cytotoxicity against African green monkey Vero cells to IC50 for antiviral activity against Cowpox virus Grishak infected in African green monkey Vero cells; assay type: toxicity, cell-based; conditions: read-out: Ratio CC50/IC50
[6] = system: Cowpox virus; test: Antiviral activity against Cowpox virus Grishak infected in African green monkey Vero cells assessed as inhibition of virus-induced cytotoxicity incubated for 4 days by neutral red dye uptake based spectrophotometric analysis; assay type: functional, organism-based; conditions: 96 h
[7] = system: Ectromelia virus; test: Antiviral activity against Ectromelia virus K-1 infected in African green monkey Vero cells assessed as inhibition of virus-induced cytotoxicity incubated for 4 days by neutral red dye uptake based spectrophotometric analysis; assay type: functional, organism-based; conditions: K-1, Vero, 96 h
[8] = Selectivity index, ratio of CC50 for cytotoxicity against African green monkey Vero cells to IC50 for antiviral activity against Ectromelia virus K-1 infected in African green monkey Vero cells; assay type: toxicity, cell-based; conditions: read-out: Ratio CC50/IC50
[9] = system: Variola virus; test: Antiviral activity against Variola virus India3a infected in African green monkey Vero cells assessed as inhibition of virus-induced cytotoxicity incubated for 4 days by neutral red dye uptake based spectrophotometric analysis; assay type: functional, organism-based; conditions: 96 h
[10] = Orthopoxvirus vaccinia, Copenhagen, Vero, 96 h, read-out: IC50

| SMILES | selectivity ratio [1] | IC50 [2, 10] [µM] | CC50 at 96 h [3] [µM] | selectivity ratio [4] | selectivity ratio [5] | IC50 [6] [µM] | IC50 [7] [µM] | selectivity ratio [8] | IC50 [9] [µM] | IC50 ([2]; vero) |
| --- | --- | --- | --- | --- | --- | --- | --- | --- | --- | --- |
| COc1ccc(-c2nc(C)c(C(C)=O)n2O)cc1 | 34 | 17.9 | 614 | – | – | – | – | – | – | – |
| O=C(NNC(=O)C1C2C=CC(C3CC23)C1C(=O)O)c1ccc(C(F)(F)F)cc1 (stereo unspecified) | 149000 | 0.008 | – | 149000 | 133000 | 0.009 | 0.008 | 149000 | 0.008 | – |
| COn1c(-c2ccc([N+](=O)[O-])cc2)nc2c1C(=O)CC(C)(C)C2 | 291 | 3.96 | 1150 | 291 | 65 | 17.9 | 12.5 | 92 | 3.96 | – |
| Cc1ccc(C)c(COn2c(-c3ccc([N+](=O)[O-])cc3)nc3c2C(=O)CC(C)(C)C3)c1 | 79 | 1.34 | 105 | – | < 8 | 32.3 | 14.4 | < 8 | – | – |
| COn1c(-c2ccc(N(C)C)cc2)nc(C)c1C(C)=O | < 8 | 62.1 | 197 | – | – | – | – | – | – | – |
| CC1(C)CC(=O)c2c(n(Cc3ccccc3)c(-c3ccc([N+](=O)[O-])cc3)[n+]2[O-])C1 | 13 | 27.7 | 359 | – | – | – | – | – | – | – |
| CC1(C)CC(=O)c2c(nc(-c3ccc(C#N)cc3)n2O)C1 | 351 | 0.498 | 175 | 120 | 10 | 17.1 | 2.49 | 70 | 1.45 | – |
| COn1c(-c2ccc(C#N)cc2)nc(C)c1C(C)=O | < 8 | 228 | 1060 | – | – | – | – | – | – | – |
| CC(=O)c1c(C)n(C)c(-c2ccc(C#N)cc2)[n+]1[O-] | – | – | 1510 | – | – | – | – | – | – | Not_active |
| CC1(C)CC(=O)c2c(nc(-c3ccc([N+](=O)[O-])cc3)n2OCc2ccc(Cl)c(Cl)c2)C1 | 178 | 0.61 | 109 | – | 15 | 7.04 | 1.8 | 60 | – | – |
| COn1c(-c2ccc(C#N)cc2)nc2c1C(=O)CC(C)(C)C2 | 27 | 28.5 | 757 | – | – | – | – | – | – | – |
| CC1(C)CC(=O)c2c(nc(-c3ccc([N+](=O)[O-])cc3)n2OCc2ccccc2Br)C1 | 34 | 2.91 | 100 | – | < 8 | 29.1 | 28.7 | < 8 | – | – |
| CC1(C)CC(=O)c2c(nc(-c3ccc([N+](=O)[O-])cc3)n2OCc2c(F)cccc2F)C1 | 43 | 1.22 | 51.7 | – | < 8 | 7.39 | 4.49 | 12 | – | – |
| CC(=O)c1c(C)nc(-c2ccc(C#N)cc2)n1O | 76 | 1.12 | 84.6 | – | – | – | – | – | – | – |
| CC1(C)CC(=O)c2c(nc(-c3ccc(C(F)(F)F)cc3)n2O)C1 | 300 | 0.154 | 46.2 | 257 | 19 | 2.41 | 0.49 | 94 | 0.18 | – |
| CC(=O)c1c(C)nc(-c2ccc(C(F)(F)F)cc2)n1O | 55 | 0.07 | 3.87 | – | – | – | – | – | – | – |
| CC1(C)CC(=O)c2c(nc(-c3ccc([N+](=O)[O-])cc3)n2O)C1 | 1070 | 0.133 | 142 | 373 | 123 | 1.16 | 0.39 | 358 | 0.38 | – |
| COn1c(-c2ccc(C(F)(F)F)cc2)nc(C)c1C(C)=O | 30 | 5.9 | 176 | – | – | – | – | – | – | – |
| CC(=O)c1c(C)nc(-c2ccc([N+](=O)[O-])cc2)n1O | 44 | 0.651 | 28.3 | – | < 8 | 5.9 | 1.3 | 22 | – | – |
| Cn1c2c([n+]([O-])c1-c1ccc([N+](=O)[O-])cc1)C(=O)CC(C)(C)C2 | 13 | 183 | 2440 | – | – | – | – | – | – | – |
| CC1(C)CC(=O)c2c(nc(-c3ccc([N+](=O)[O-])cc3)n2OCc2ccccc2)C1 | 182 | 6.39 | 1160 | – | 15 | 78.2 | 30.9 | 38 | – | – |
| CC(=O)c1c(C)n(C)c(-c2ccc([N+](=O)[O-])cc2)[n+]1[O-] | – | – | 2980 | – | – | – | – | – | – | Not_active |
| CC(=O)c1c(C)nc(-c2ccc(N(C)C)cc2)n1O | 23 | 12.9 | 299 | – | – | – | – | – | – | – |
| COn1c(-c2ccc([N+](=O)[O-])cc2)nc(C)c1C(C)=O | 93 | 4.76 | 444 | – | 20 | 22.3 | 13.9 | 32 | – | – |
| Cn1c2c([n+]([O-])c1-c1ccc(C(F)(F)F)cc1)C(=O)CC(C)(C)C2 | 146 | 14.2 | 2080 | – | – | – | – | – | – | – |
| COc1ccc(-c2nc(C)c(C(C)=O)n2OC)cc1 | < 8 | 207 | 357 | – | – | – | – | – | – | – |
| Nc1ccn(C[C@@H](CO)OCP(=O)(O)O)c(=O)n1 [CIDOFOVIR ANHYDROUS] | 34 | – | 1110 | 26 | 23 | 48.2 | 39.4 | 28 | 43.1 | – |
